We go through ten compounds from ChEMBL document CHEMBL1133629, “Cholic acid derivatives as 1,2,4,5-tetraoxane carriers: structure and antimalarial and antiproliferative activity” (J Med Chem, 2000).

Assay [1] has as its system Plasmodium falciparum. As to the kind of experiment: Antimalarial activity in Plasmodium falciparum Indochina W2. Type of assay: functional, organism-based. The method in brief:
(§1)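 P. falciparum clones in human erythrocytes at 0.2% parasitemia and 1% hematocrit, in RPMI-1640 without folate or PABA plus 10% heat-inactivated human plasma. Compounds were diluted 2-fold 11 times ([…] range). Incubation was at 37 °C under 5% CO2/5% O2/90% N2, with [3H]hypoxanthine added at 42 h and 24 h further (66 h total). Cells were freeze-lysed, harvested and scintillation-counted; IC50 by nonlinear logistic dose-response fit.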

The test system of a further assay is HeLa. As to the kind of experiment: Antiproliferative activity in HeLa cells of Human cervix carcinoma. In kind it is functional, cell-based. The method in brief:
(§2)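 Cells were maintained as monolayers at 37 °C, 5% CO2, in RPMI-1640 with 10% heat-inactivated FBS, 25 mM Hepes, pH 7.2. They were seeded at 2000 cells/well in triplicate, and five concentrations were added 20 h later from 8 mM DMSO stocks; DMSO-only controls. MTT was added at 72 h for 4 h, then SDS/HCl, with OD570 read the next day. Blank-corrected survival vs control; IC50 = 50% survival inhibition.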

In assay [2] the test system is Plasmodium falciparum. As to the kind of experiment: Antimalarial activity against Plasmodium falciparum African D6. In kind it is functional, organism-based. The method in brief:
as §1

Assay [3] can be described thus: Antiproliferative activity in Fem-X of Human melanoma. In kind it is functional. The gist of the method:
as §2

In a further assay the test system is CCRF-CEM. As to the kind of experiment: Antiproliferative activity as Growth inhibition in CCRF-CEM Leukemia cell line. Particulars: Homo sapiens. Type of assay: functional. The method in brief: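 NCI 60-cell-line screen: 48-h continuous drug exposure, growth measured by sulforhodamine B protein assay. GI50 is the interpolated concentration giving +50 percentage growth.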

Assay [4] is described as follows: Selectivity, ratio of PHA-stimulated PBMC to D6 clone. In kind it is functional.
Assay [5] can be described thus: Cytotoxic activity against phytohemagglutininin (PHA)-stimulated peripheral blood mononuclear cells (PBMC) inhibition. Particulars: Homo sapiens; read-out: Cytotoxicity IC50. In kind it is functional. The gist of the method:
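PBMC were isolated from heparinized blood of three healthy volunteers by density-gradient centrifugation and seeded at 100 000 cells/well in RPMI-based medium. Stimulated cultures received PHA at 5 µg/mL final; non-stimulated cultures received none. Compound dilutions were added 2 h later in triplicate, with medium-only controls. IC50 was determined for each donor.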

Assay [6] in a line: Selectivity, ratio of PHA-stimulated PBMC to PBMC. Type of assay: functional.
The test system of assay [7] is Plasmodium falciparum. As to the kind of experiment: Antimalarial activity in Plasmodium falciparum FCR3. In kind it is functional, organism-based.
The subject of another assay is FM3A. As to the kind of experiment: Antiproliferative activity in Mouse mammary tumor FM3A. Type of assay: functional, cell-based.

In general, pIC50 refers to −log10 of the IC50, conventionally taken in molar units. Lower therefore signals a large IC50. In general, GI50 refers to the concentration at which growth is held to half of that of the control. A higher GI50 goes with less potent growth inhibition. For orientation: pEC50 means −log10 of the EC50, conventionally taken in molar units. A low value points to a large EC50.

pEC50, pIC50: −log10 of the molar value.

Regarding `COC(=O)CCC(C)[C@H]1CC[C@H]2[C@@H]3[C@H](OC(C)=O)C[C@@H]4C[C@]5(CC[C@]4(C)[C@H]3C[C@H](OC(C)=O)[C@]12C)OO[C@]1(CC[C@@]2(C)[C@H](C[C@@H](OC(C)=O)[C@@H]3[C@@H]2C[C@H](OC(C)=O)[C@]2(C)[C@@H](C(C)CCC(=O)OC)CC[C@@H]32)C1)OO5` (some centres not stated), the pIC50 in the assay with Plasmodium falciparum [1] was less than 7.02; in the assay on HeLa (Homo sapiens, HeLa), 4.69; with Plasmodium falciparum [2], less than 7.02; in [3], 4.71.
With `CC(=O)O[C@H]1C[C@H]2[C@@H]([C@H](OC(C)=O)C[C@@H]3C[C@]4(CC[C@@]32C)OO[C@]2(CC[C@@]3(C)[C@H](C[C@@H](OC(C)=O)[C@@H]5[C@@H]3C[C@H](OC(C)=O)[C@]3(C)[C@@H](C(C)CCC(N)=O)CC[C@@H]53)C2)OO4)[C@@H]2CC[C@H](C(C)CCC(N)=O)[C@@]12C` (some centres not stated), the negative-log IC50 (pIC50) in the assay with Plasmodium falciparum [1] is 7.23; with HeLa (Homo sapiens, HeLa) it was 5.22; with Plasmodium falciparum [2] it was 6.89; in assay [3], 5.21.
As for `COC(=O)CCC(C)[C@H]1CC[C@H]2[C@@H]3[C@H](OC(C)=O)C[C@@H]4C[C@]5(CC[C@]4(C)[C@H]3C[C@H](OC(C)=O)[C@]12C)OO[C@@]1(CC[C@@]2(C)[C@H](C[C@@H](OC(C)=O)[C@@H]3[C@@H]2C[C@H](OC(C)=O)[C@]2(C)[C@@H](C(C)CCC(=O)OC)CC[C@@H]32)C1)OO5` (some centres not stated), halving of growth in the assay with CCRF-CEM (GI50) required 14800 nM. Moreover, the pIC50 with Plasmodium falciparum [1] was less than 7.02; in the assay with HeLa (Homo sapiens, HeLa), less than 4.54; in the assay on Plasmodium falciparum [2] it was less than 7.02; in assay [3], less than 4.54.
The compound `CC(=O)O[C@H]1C[C@H]2[C@@H]([C@H](OC(C)=O)C[C@@H]3C[C@]4(CC[C@@]32C)OO[C@@]2(CC[C@@]3(C)[C@H](C[C@@H](OC(C)=O)[C@@H]5[C@@H]3C[C@H](OC(C)=O)[C@]3(C)[C@@H](C(C)CCC(=O)O)CC[C@@H]53)C2)OO4)[C@@H]2CC[C@H](C(C)CCC(=O)O)[C@@]12C` (some centres not stated) had a GI50 in the assay with CCRF-CEM of 1.2 nM. In addition, the pIC50 in the assay on Plasmodium falciparum [1] was less than 7.00; in the assay with HeLa (Homo sapiens, HeLa), 8.28; with Plasmodium falciparum [2], less than 7.00; in assay [3], 8.38.
Turning to `CCCNC(=O)CCC(C)[C@H]1CC[C@H]2[C@@H]3[C@H](OC(C)=O)C[C@@H]4C[C@]5(CC[C@]4(C)[C@H]3C[C@H](OC(C)=O)[C@]12C)OO[C@@]1(CC[C@@]2(C)[C@H](C[C@@H](OC(C)=O)[C@@H]3[C@@H]2C[C@H](OC(C)=O)[C@]2(C)[C@@H](C(C)CCC(=O)NCCC)CC[C@@H]32)C1)OO5` (some centres not stated), the Ratio in assay [4] was 10333; in assay [6] it was more than 10700. Besides, the pIC50 with Plasmodium falciparum [1] was 7.22; in the assay with HeLa (Homo sapiens, HeLa) it was 4.48; with Plasmodium falciparum [2], 8.03; in assay [3] it was 4.64. Also, the CC50 in assay [5] turned out to be 96000 nM.
In the case of `CC(=O)O[C@H]1C[C@H]2[C@@H]([C@H](OC(C)=O)C[C@@H]3C[C@]4(CC[C@@]32C)OO[C@]2(CC[C@@]3(C)[C@H](C[C@@H](OC(C)=O)[C@@H]5[C@@H]3C[C@H](OC(C)=O)[C@]3(C)[C@@H](C(C)CCC(=O)O)CC[C@@H]53)C2)OO4)[C@@H]2CC[C@H](C(C)CCC(=O)O)[C@@]12C` (some centres not stated), the pIC50 with Plasmodium falciparum [1] is less than 7.00; in the assay on HeLa (Homo sapiens, HeLa), 8.04; with Plasmodium falciparum [2], less than 7.00; in assay [3] it was 8.12.
Take `CCCNC(=O)CCC(C)[C@H]1CC[C@H]2[C@@H]3[C@H](OC(C)=O)C[C@@H]4C[C@]5(CC[C@]4(C)[C@H]3C[C@H](OC(C)=O)[C@]12C)OO[C@]1(CC[C@@]2(C)[C@H](C[C@@H](OC(C)=O)[C@@H]3[C@@H]2C[C@H](OC(C)=O)[C@]2(C)[C@@H](C(C)CCC(=O)NCCC)CC[C@@H]32)C1)OO5` (some centres not stated): in the assay on CCRF-CEM, it took 100 nM to inhibit growth by half (GI50). In addition, the Ratio in assay [4] was 12500; in assay [6], more than 15900. In addition, the pIC50 with Plasmodium falciparum [1] is 7.52; in the assay with HeLa (Homo sapiens, HeLa), 6.78; with Plasmodium falciparum [2], 7.70; in [3], 4.03. The CC50 in [5] is 251000 nM.
For `CC(=O)O[C@H]1C[C@H]2[C@@H]([C@H](OC(C)=O)C[C@@H]3C[C@]4(CC[C@@]32C)OO[C@@]2(CC[C@@]3(C)[C@H](C[C@@H](OC(C)=O)[C@@H]5[C@@H]3C[C@H](OC(C)=O)[C@]3(C)[C@@H](C(C)CCC(N)=O)CC[C@@H]53)C2)OO4)[C@@H]2CC[C@H](C(C)CCC(N)=O)[C@@]12C` (some centres not stated), in the assay with CCRF-CEM, it took 970 nM to inhibit growth by half (GI50). Moreover, the pIC50 is 7.73 in the assay with Plasmodium falciparum [1]; 5.43 in the assay with HeLa (Homo sapiens, HeLa); 7.62 in the assay on Plasmodium falciparum [2]; 5.51 in assay [3].
On to `C[C@@H]1CC[C@H]2[C@@H](C)C(=O)O[C@@H]3O[C@@]4(C)CC[C@@H]1[C@]32OO4` [ARTEMISININ], for which the pIC50 with Plasmodium falciparum [1] was 8.14; with Plasmodium falciparum [2], 8.07. Moreover, the negative-log EC50 (pEC50) is 8.11 in the assay on Plasmodium falciparum [7] and 5.00 in the assay with FM3A.
In the assay on HeLa (hela), CISPLATIN showed a negative logarithm of the IC50 (pIC50) of 8.46.
